≈ marks a conversion by molar mass, not a printed value.
These molecules were tested on Mycobacterium tuberculosis (assay: Antimycobacterial activity against isoniazid/rifampicin/ethambutol-resistant Mycobacterium tuberculosis after 7 days). Conditions: 168 h.
Type: functional
Outline: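 Rapid direct susceptibility test in 48-well plates. Two-fold dilutions of compound from DMSO stocks were mixed with an equal volume of bacterial suspension. Medium-only wells served as growth controls and water-only wells as no-growth controls. Plates were sealed and held at 37 C in a humid box, and controls were checked at 3 days. MIC (90% growth inhibition) was read visually by high-magnification observation of the cells and re-read at 7 days.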
`CO/N=C1\C(=O)N(CCCN2CCN(c3cc4c(cc3F)c(=O)c(C(=O)O)cn4C3CC3)CC2)c2ccccc21` showed an MIC90 of 2 µg/mL (≈ 3.65 µM).
In the case of `CO/N=C1\C(=O)N(CCCN2CCN(c3cc4c(cc3F)c(=O)c(C(=O)OCCCN3C(=O)/C(=N/OC)c5ccccc53)cn4C3CC3)CC2)c2ccccc21`, the MIC90 was 64 µg/mL (≈ 83.8 µM).
Molecule `CCO/N=C1\C(=O)N(CCCN2CCN(c3cc4c(cc3F)c(=O)c(C(=O)OCCCN3C(=O)/C(=N/OCC)c5ccccc53)cn4C3CC3)CC2)c2ccccc21` has an MIC90 of 64 µg/mL (≈ 80.8 µM).
`CCO/N=C1\C(=O)N(CCCN2CCN(c3cc4c(cc3F)c(=O)c(C(=O)O)cn4C3CC3)CC2)c2ccc(C)cc21` was tested, and the MIC90 was 4 µg/mL (≈ 6.95 µM).
In the case of `Cc1ccc2c(c1)C(=O)C(=O)N2CCCOC(=O)c1cn(C2CC2)c2cc(N3CCN(CCCN4C(=O)C(=O)c5cc(C)ccc54)CC3)c(F)cc2c1=O`, the MIC90 was 32 µg/mL (≈ 43.6 µM).
For `CO/N=C1\C(=O)N(CCCN2CCN(c3cc4c(cc3F)c(=O)c(C(=O)O)cn4C3CC3)CC2)c2ccc(C)cc21`, the MIC90 was 1 µg/mL (≈ 1.78 µM).
`O=C1C(=O)N(CCCN2CCN(c3cc4c(cc3F)c(=O)c(C(=O)O)cn4C3CC3)CC2)c2ccccc21` showed an MIC90 of 0.5 µg/mL (≈ 0.964 µM).
`CO/N=C1\C(=O)N(CCCN2CCN(c3cc4c(cc3F)c(=O)c(C(=O)OCCCN3C(=O)/C(=N/OC)c5cc(C)ccc53)cn4C3CC3)CC2)c2ccc(C)cc21` was tested, and the MIC90 was 32 µg/mL (≈ 40.4 µM).
For `CCO/N=C1\C(=O)N(CCCN2CCN(c3cc4c(cc3F)c(=O)c(C(=O)O)cn4C3CC3)CC2)c2ccccc21`, the MIC90 was 1 µg/mL (≈ 1.78 µM).
`CCO/N=C1\C(=O)N(CCCN2CCN(c3cc4c(cc3F)c(=O)c(C(=O)OCCCN3C(=O)/C(=N/OCC)c5cc(C)ccc53)cn4C3CC3)CC2)c2ccc(C)cc21` gave an MIC90 of 64 µg/mL (≈ 78.1 µM).
`O=C1C(=O)N(CCCOC(=O)c2cn(C3CC3)c3cc(N4CCN(CCCN5C(=O)C(=O)c6ccccc65)CC4)c(F)cc3c2=O)c2ccccc21` showed an MIC90 of 32 µg/mL (≈ 45.3 µM).
For `Cc1ccc2c(c1)C(=O)C(=O)N2CCCN1CCN(c2cc3c(cc2F)c(=O)c(C(=O)O)cn3C2CC2)CC1`, the MIC90 was 0.5 µg/mL (≈ 0.939 µM).
In the case of `O=C(O)c1cn(C2CC2)c2cc(N3CCNCC3)c(F)cc2c1=O` [CIPROFLOXACIN], the MIC90 was 2 µg/mL (≈ 6.04 µM).
Molecule `NNC(=O)c1ccncc1` [ISONIAZID] has an MIC90 greater than 128 µg/mL.
Work on `CO[C@H]1/C=C/O[C@@]2(C)Oc3c(C)c(O)c4c(O)c(c(/C=N/N5CCN(C)CC5)c(O)c4c3C2=O)NC(=O)/C(C)=C\C=C\[C@H](C)[C@H](O)[C@@H](C)[C@@H](O)[C@@H](C)[C@H](OC(C)=O)[C@@H]1C` [RIFAMPIN] yielded an MIC90 of 32 µg/mL (≈ 38.9 µM).

These molecules were tested on Mycobacterium tuberculosis (assay: Potency index, ratio of ciprofloxacin MIC90 to compound MIC90 for isoniazid/rifampicin/ethambutol-resistant Mycobacterium tuberculosis after 7 days). Conditions: not given.
Type: functional
In the case of `Cc1ccc2c(c1)C(=O)C(=O)N2CCCN1CCN(c2cc3c(cc2F)c(=O)c(C(=O)O)cn3C2CC2)CC1`, the Ratio was “>=4 - 256”.

These molecules were tested on Mycobacterium tuberculosis (assay: Potency index, ratio of rifampicin MIC90 to compound MIC90 for isoniazid/rifampicin/ethambutol-resistant Mycobacterium tuberculosis after 7 days). Conditions: not given.
Type: functional
For `Cc1ccc2c(c1)C(=O)C(=O)N2CCCN1CCN(c2cc3c(cc2F)c(=O)c(C(=O)O)cn3C2CC2)CC1`, the Ratio was “>=4 - 256”.

What follows are molecules tested on Mycobacterium tuberculosis (assay: Potency index, ratio of isoniazid MIC90 to compound MIC90 for isoniazid/rifampicin/ethambutol-resistant Mycobacterium tuberculosis after 7 days). Conditions: not given.
Type: functional
For `Cc1ccc2c(c1)C(=O)C(=O)N2CCCN1CCN(c2cc3c(cc2F)c(=O)c(C(=O)O)cn3C2CC2)CC1`, the Ratio was “>=4 - 256”.

Reference: ChEMBL document CHEMBL4270565, “Design, synthesis and antimicrobial evaluation of propylene-tethered ciprofloxacin-isatin hybrids” (Eur J Med Chem, 2018)
